Assay results: ChEMBL document CHEMBL1828561, “Identification of a potent and selective free fatty acid receptor 1 (FFA1/GPR40) agonist with favorable physicochemical and in vitro ADME properties” (J Med Chem, 2011)
Calls of active or inactive are those of the source. No cut-off for these calls is given here.

Columns and labels:
1321-N1 [1] = assay: Selectivity for human FFA1 receptor expressed in human 1321N1 cells over 5HT2B receptor; type: cell-based
1321-N1 [2] = assay: Selectivity for human FFA1 receptor expressed in human 1321N1 cells over CCK1 receptor; type: cell-based
1321-N1 [3] = assay: Selectivity for human FFA1 receptor expressed in human 1321N1 cells over GAL2 receptor; type: cell-based
1321-N1 [4] = assay: Selectivity for human FFA1 receptor expressed in human 1321N1 cells over A3 receptor; type: cell-based
1321-N1 [5] = assay: Selectivity for human FFA1 receptor expressed in human 1321N1 cells over SKCa channel; type: cell-based
1321-N1 [6] = assay: Selectivity for human FFA1 receptor expressed in human 1321N1 cells over A2A receptor; type: cell-based
[7] = molecular target: Free fatty acid receptor 1 (Rattus norvegicus) (UniProt Q8K3T4); assay: Agonist activity at FFA1 receptor in rat INS-1E cells assessed as increase in glucose-stimulated insulin production at 10 uM after 1 hr by radioimmunoassay in presence of 12 mM glucose; type: functional, cell-based
In short: (§1)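 Rat INS-1E cells seeded at 100 000 cells/mL in 24-well plates for 2 days. Incubated 1 h at 37 °C in pH 7.4 HEPES-bicarbonate saline with 1 mM CaCl2 and 0.5 g/L fatty-acid-free BSA plus test substance. Secreted insulin and acid-ethanol-extracted content measured by radioimmunoassay. Mean ± SE, n = 8.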

1321-N1 [8] = assay: Selectivity for human FFA1 receptor expressed in human 1321N1 cells over […]; type: cell-based
1321-N1 [9] = assay: Selectivity for human FFA1 receptor expressed in human 1321N1 cells over CXCR2 receptor; type: cell-based
1321-N1 [10] = assay: Selectivity for human FFA1 receptor expressed in human 1321N1 cells over norepinephrine transporter; type: cell-based
CYP2C19 = CYP2C19 (Homo sapiens, UniProt P33261); assay: Inhibition of CYP2C19 at 10 uM; type: ADME
[11] = molecular target: Free fatty acid receptor 1 (Rattus norvegicus) (UniProt Q8K3T4); assay: Agonist activity at FFA1 receptor in rat INS-1E cells assessed as increase in glucose-stimulated insulin production at 10 uM after 1 hr by radioimmunoassay in presence of 2.8 mM glucose; type: functional, cell-based; in short: as §1
1321-N1 [12] = assay: Selectivity for human FFA1 receptor expressed in human 1321N1 cells over TP receptor; type: cell-based
1321-N1 [13] = assay: Selectivity for human FFA1 receptor expressed in human 1321N1 cells over NTS1 receptor; type: cell-based
1321-N1 [14] = assay: Selectivity for human FFA1 receptor expressed in human 1321N1 cells over Ca2+ channel; type: cell-based
Liver = assay: Metabolic stability in human liver S9 fraction; type: ADME, subcellular
[15] = Octanol-water partition coefficient, log D of the compound at pH 7.4 by HPLC analysis; type: physicochemical
In short: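 Distribution between n-octanol and water (PBS), pH 7.4, determined experimentally.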

1321-N1 [16] = assay: Selectivity for human FFA1 receptor expressed in human 1321N1 cells over NK2 receptor; type: cell-based
[17] = Inhibition of P-glycoprotein at 100 uM
In short: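 P-glycoprotein inhibition tested at 100 μM compound.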

1321-N1 [18] = assay: Selectivity for human FFA1 receptor expressed in human 1321N1 cells over A1 receptor; type: cell-based
[19] = molecular target: T1, Free fatty acid receptor 1 (Homo sapiens, UniProt O14842); assay: Agonist activity at human FFA1 receptor expressed in human HEK293 assessed as movement of cellular constitiuent by DMR assay; type: functional, cell-based
In short: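 FFA1-HEK cells (doxycycline-inducible FLAG-hFFA1, HEK293), 15 000/well on fibronectin-coated 384-well Epic plates, 20–24 h culture. Washed in HBSS/20 mM HEPES, equilibrated 1 h at 28 °C, baseline read, compound added.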

1321-N1 [20] = assay: Selectivity for human FFA1 receptor expressed in human 1321N1 cells over 5HT6 receptor; type: cell-based
CYP2D6 = CYP2D6 (Homo sapiens, UniProt P10635); assay: Inhibition of CYP2D6 at 10 uM; type: ADME
1321-N1 [21] = assay: Selectivity for human FFA1 receptor expressed in human 1321N1 cells over M2 receptor; type: cell-based
1321-N1 [22] = assay: Selectivity for human FFA1 receptor expressed in human 1321N1 cells over NK3 receptor; type: cell-based
[23] = Octanol-phosphate buffer partition coefficient, log D of the compound at pH 7.4 by HPLC analysis; type: physicochemical
[24] = molecular target: T1, Free fatty acid receptor 1; assay: Agonist activity at human FFA1 receptor expressed in human 1321N1 cells assessed as calcium mobilization by fluorescence spectrophotometry; type: functional, cell-based
1321-N1 [25] = assay: Selectivity for human FFA1 receptor expressed in human 1321N1 cells over NOP receptor; type: cell-based
HEK293 = assay: Selectivity for human FFA1 receptor expressed in human 1321N1 cells over human FFA2 receptor expressed in HEK293 cells at 10 uM; type: cell-based
1321-N1 [26] = assay: Selectivity for human FFA1 receptor expressed in human 1321N1 cells over sst receptor; type: cell-based
1321-N1 [27] = assay: Selectivity for human FFA1 receptor expressed in human 1321N1 cells over Y2 receptor; type: cell-based
1321-N1 [28] = assay: Selectivity for human FFA1 receptor expressed in human 1321N1 cells over D1 receptor; type: cell-based
1321-N1 [29] = assay: Selectivity for human FFA1 receptor expressed in human 1321N1 cells over CCR1 receptor; type: cell-based
1321-N1 [30] = assay: Selectivity for human FFA1 receptor expressed in human 1321N1 cells over Y1 receptor; type: cell-based
1321-N1 [31] = assay: Selectivity for human FFA1 receptor expressed in human 1321N1 cells over ETA receptor; type: cell-based
[32] = Permeability across methotrexate treated human HT-29 cells assessed as compound recovery; type: ADME, cell-based; conditions: read-out: Activity
In short: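 HT29-MTX mucus-producing cells, passage 32, grown 23 days (TEER > 750 Ω cm²). Compound at 100 μM (10 mM DMSO stock diluted 1:100 in buffer). […] Non-permeated drug measured for recovery. Monolayer integrity checked by 20 μM carboxyfluorescein after 1 h and TEER.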

[33] = molecular target: Free fatty acid receptor 1 (Rattus norvegicus) (UniProt Q8K3T4); assay: Agonist activity at FFA1 receptor in rat INS-1E cells assessed as movement of cellular constitiuent by DMR assay; type: functional, cell-based
In short: (§2)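 Label-free DMR on an Epic optical biosensor. Rat INS-1E cells, 30 000/well on fibronectin-coated 384-well sensor plates, cultured 20–24 h to confluence. Washed in HBSS/20 mM HEPES and equilibrated 1 h at 28 °C. Baseline read, compound added, wavelength shift (pm) monitored ≥5000 s. Antagonist line: 0.3 μM agonist with the FFA1 antagonist over a concentration range, pIC50 derived, n = 4.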

1321-N1 [34] = assay: Selectivity for human FFA1 receptor expressed in human 1321N1 cells over M3 receptor; type: cell-based
1321-N1 [35] = assay: Selectivity for human FFA1 receptor expressed in human 1321N1 cells over H2 receptor; type: cell-based
1321-N1 [36] = assay: Selectivity for human FFA1 receptor expressed in human 1321N1 cells over H1 receptor; type: cell-based
[37] = molecular target: Free fatty acid receptor 1 (Rattus norvegicus) (UniProt Q8K3T4); assay: Agonist activity at FFA1 receptor in rat INS-1E cells assessed as movement of cellular constitiuent at 0.3 uM by DMR assay in the presence of trans-1-oxo-3-(4-phenoxyphenyl)-2-propyl-1,2,3,4-tetrahydroisoquinoline-4-carboxylic acid; type: functional, cell-based; in short: as §2
1321-N1 [38] = assay: Selectivity for human FFA1 receptor expressed in human 1321N1 cells over kappa receptor; type: cell-based
1321-N1 [39] = assay: Selectivity for human FFA1 receptor expressed in human 1321N1 cells over MC4 receptor; type: cell-based
1321-N1 [40] = assay: Selectivity for human FFA1 receptor expressed in human 1321N1 cells over dopamine transporter; type: cell-based

Free fatty acid receptor 1 (Rattus norvegicus), sequence (Q8K3T4 whole entry): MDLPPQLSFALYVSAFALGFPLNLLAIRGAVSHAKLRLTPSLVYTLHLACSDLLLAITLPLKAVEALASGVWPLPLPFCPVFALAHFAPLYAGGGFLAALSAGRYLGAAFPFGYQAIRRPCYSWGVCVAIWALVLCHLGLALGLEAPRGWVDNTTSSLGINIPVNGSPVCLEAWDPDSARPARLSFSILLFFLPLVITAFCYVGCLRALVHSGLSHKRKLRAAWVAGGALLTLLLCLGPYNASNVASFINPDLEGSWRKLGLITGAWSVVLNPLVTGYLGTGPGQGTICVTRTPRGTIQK
T1 sequence (O14842 whole entry): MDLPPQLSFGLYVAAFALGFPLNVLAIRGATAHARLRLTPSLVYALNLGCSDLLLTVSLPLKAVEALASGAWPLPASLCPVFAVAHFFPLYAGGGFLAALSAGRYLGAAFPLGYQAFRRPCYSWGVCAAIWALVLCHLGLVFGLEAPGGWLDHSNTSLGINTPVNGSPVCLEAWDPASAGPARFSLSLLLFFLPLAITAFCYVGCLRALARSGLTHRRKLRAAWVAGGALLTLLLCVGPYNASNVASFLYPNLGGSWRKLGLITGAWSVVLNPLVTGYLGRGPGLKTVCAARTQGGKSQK
CYP2C19, sequence (P33261 whole entry): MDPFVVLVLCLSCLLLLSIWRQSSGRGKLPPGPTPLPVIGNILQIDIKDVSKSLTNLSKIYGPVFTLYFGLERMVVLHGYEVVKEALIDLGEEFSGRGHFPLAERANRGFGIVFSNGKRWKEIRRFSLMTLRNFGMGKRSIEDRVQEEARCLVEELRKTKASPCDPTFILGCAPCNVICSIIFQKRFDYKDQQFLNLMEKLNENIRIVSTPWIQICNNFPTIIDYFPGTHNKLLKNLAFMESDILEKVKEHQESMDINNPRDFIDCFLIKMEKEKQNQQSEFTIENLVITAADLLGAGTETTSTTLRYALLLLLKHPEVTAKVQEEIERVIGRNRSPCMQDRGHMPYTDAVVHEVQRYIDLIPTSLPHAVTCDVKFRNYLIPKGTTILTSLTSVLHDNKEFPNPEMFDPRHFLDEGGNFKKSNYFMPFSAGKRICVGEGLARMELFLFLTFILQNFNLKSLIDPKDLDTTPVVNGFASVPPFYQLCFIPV
CYP2D6, sequence (P10635 whole entry): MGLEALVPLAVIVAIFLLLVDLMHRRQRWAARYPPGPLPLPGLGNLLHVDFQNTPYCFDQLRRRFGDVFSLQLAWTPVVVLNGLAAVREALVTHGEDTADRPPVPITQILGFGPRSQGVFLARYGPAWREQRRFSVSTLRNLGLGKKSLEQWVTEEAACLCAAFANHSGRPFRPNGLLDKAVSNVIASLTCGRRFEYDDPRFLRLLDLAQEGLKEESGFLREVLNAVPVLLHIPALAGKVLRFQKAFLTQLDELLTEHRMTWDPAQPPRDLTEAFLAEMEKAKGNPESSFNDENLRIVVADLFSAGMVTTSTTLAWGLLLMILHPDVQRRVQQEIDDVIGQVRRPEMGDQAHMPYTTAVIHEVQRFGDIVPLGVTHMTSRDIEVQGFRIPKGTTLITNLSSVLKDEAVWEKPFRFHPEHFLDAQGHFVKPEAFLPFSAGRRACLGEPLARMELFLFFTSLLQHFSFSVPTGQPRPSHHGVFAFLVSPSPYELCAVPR

Activity [7]: 60% | inhibition at 10 µM (CYP2C19): -7% | Activity [11]: inactive | Stability (Liver): 97% | logD [15]: 1.97 | inhibition [17]: -1.9% | Activity [19]: Active | inhibition at 10 µM (CYP2D6): 5% | logD [23]: 1.97 | EC50 [24]: 40.7 nM | recovery [32]: 63% | Activity [33]: Active | Activity [37]: inactive
Structure (SMILES): O=C(O)CCc1ccc(C#Cc2cc(Cl)nc(Cl)c2)cc1
Selectivity ratio (1321-N1 [1]): > 100 | Selectivity ratio (1321-N1 [2]): > 100 | Selectivity ratio (1321-N1 [3]): > 100 | Selectivity ratio (1321-N1 [4]): > 100 | Selectivity ratio (1321-N1 [5]): > 100 | Selectivity ratio (1321-N1 [6]): > 100 | Selectivity ratio (1321-N1 [8]): > 100 | Selectivity ratio (1321-N1 [9]): > 100 | Selectivity ratio (1321-N1 [10]): > 100 | Selectivity ratio (1321-N1 [12]): > 100 | Selectivity ratio (1321-N1 [13]): > 100 | Selectivity ratio (1321-N1 [14]): > 100 | Selectivity ratio (1321-N1 [16]): > 100 | Selectivity ratio (1321-N1 [18]): > 100 | Selectivity ratio (1321-N1 [20]): > 100 | Selectivity ratio (1321-N1 [21]): > 100 | Selectivity ratio (1321-N1 [22]): > 100 | Selectivity ratio (1321-N1 [25]): > 100 | Selectivity ratio (HEK293): > 100 | Selectivity ratio (1321-N1 [26]): > 100 | Selectivity ratio (1321-N1 [27]): > 100 | Selectivity ratio (1321-N1 [28]): > 100 | Selectivity ratio (1321-N1 [29]): > 100 | Selectivity ratio (1321-N1 [30]): > 100 | Selectivity ratio (1321-N1 [31]): > 100 | Selectivity ratio (1321-N1 [34]): > 100 | Selectivity ratio (1321-N1 [35]): > 100 | Selectivity ratio (1321-N1 [36]): > 100 | Selectivity ratio (1321-N1 [38]): > 100 | Selectivity ratio (1321-N1 [39]): > 100 | Selectivity ratio (1321-N1 [40]): > 100
